The source of these data is PubChem BioAssay AID1325 (NMMLSC, 2008).

The whole screen tested about 190,000 compounds, of which about 200 (0.11%) were called active.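 How the source made its calls: active means inhibition above 80%; inactive means the rest.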 Many of the other results were omitted from the sample, so actives are more common in it than they were.

The target in the assay is Broad substrate specificity ATP-binding cassette transporter ABCG2 (Homo sapiens) (UniProt Q9UNQ0). The experiment in a line: blockers of JC-1 export by ABCG2 – multiplex with ABCB1, IgMXP3 cells, flow cytometry, primary screen (AID 1325).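 Further: 0% = DMSO and 100% = nicardipine control wells.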 As to conditions: JC-1 efflux, at 6.6 µM, active compounds read high. The method in brief: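 Incubation: cells with compound and JC-1, 10 min at 25 °C, rotating, no wash / Test system: IgMXP3 (ABCG2) plus far-red-tagged CCRF-Adr (ABCB1) cells / Compound dosing: one concentration, 6.6 µM final / Also added: JC-1 fluorescent substrate / Evaluation: efflux inhibition in percent versus controls / Detection: flow cytometry, 530 nm JC-1 signal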
Sequence of Broad substrate specificity ATP-binding cassette transporter ABCG2 (Homo sapiens) (Q9UNQ0 whole entry, looked up): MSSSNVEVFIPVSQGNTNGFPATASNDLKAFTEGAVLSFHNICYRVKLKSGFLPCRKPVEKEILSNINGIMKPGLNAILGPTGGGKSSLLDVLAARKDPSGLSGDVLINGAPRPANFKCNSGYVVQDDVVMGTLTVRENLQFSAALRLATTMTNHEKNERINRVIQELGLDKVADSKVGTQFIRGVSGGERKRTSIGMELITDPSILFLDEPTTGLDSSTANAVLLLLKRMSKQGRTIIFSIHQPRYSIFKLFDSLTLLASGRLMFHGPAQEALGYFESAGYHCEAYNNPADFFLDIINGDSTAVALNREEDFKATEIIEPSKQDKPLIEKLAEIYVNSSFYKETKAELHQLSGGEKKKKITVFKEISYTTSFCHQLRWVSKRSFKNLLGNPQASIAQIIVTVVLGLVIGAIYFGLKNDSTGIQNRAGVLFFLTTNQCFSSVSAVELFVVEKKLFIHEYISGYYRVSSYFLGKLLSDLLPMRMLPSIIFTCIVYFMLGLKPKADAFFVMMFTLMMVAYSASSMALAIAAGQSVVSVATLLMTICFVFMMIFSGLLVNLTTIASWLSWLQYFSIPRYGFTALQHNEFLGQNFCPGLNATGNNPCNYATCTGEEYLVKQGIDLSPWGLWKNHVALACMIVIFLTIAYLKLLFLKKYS
As for `CN(C)C(=O)Oc1cc(=O)n2c3c(cccc13)CCC2`, the inhibition was 8.26% (inactive).

As for `COC(=O)COc1cc(C)cc2oc(=O)c3c(c12)CCCC3`, the inhibition is 85.8% (active). Take `COc1ccc(-c2nn(CCC#N)cc2C(=O)O)cc1`: the inhibition is 12.1% (inactive).

Take `Cc1cc(OCc2cc(C(=O)O)oc2C)c2c3c(c(=O)oc2c1)CCCC3`: the inhibition was -0.16% (inactive). On to `Cc1ccc(-c2nc3ccccc3c(=O)n2-c2ccc(Br)cn2)cc1`, for which the inhibition was 4.52% (inactive).
